Results taken from PMC8516733 (Biomedicine & pharmacotherapy = Biomedecine & …, 2021).
pIC50: −log10 of the molar value. Values joined by “and” are separate entries in the source; they are usually repeats but may differ in a detail not shown here. Equal entries are not always repeated. “Also recorded” adds a separate entry of the source.

What was measured:
[1] = biological target: T1, cloned rat kappa opioid receptors (Rattus norvegicus, UniProt P34975); experiment: cell-based; assay type: cell-based
T1 sequence (P34975 whole entry): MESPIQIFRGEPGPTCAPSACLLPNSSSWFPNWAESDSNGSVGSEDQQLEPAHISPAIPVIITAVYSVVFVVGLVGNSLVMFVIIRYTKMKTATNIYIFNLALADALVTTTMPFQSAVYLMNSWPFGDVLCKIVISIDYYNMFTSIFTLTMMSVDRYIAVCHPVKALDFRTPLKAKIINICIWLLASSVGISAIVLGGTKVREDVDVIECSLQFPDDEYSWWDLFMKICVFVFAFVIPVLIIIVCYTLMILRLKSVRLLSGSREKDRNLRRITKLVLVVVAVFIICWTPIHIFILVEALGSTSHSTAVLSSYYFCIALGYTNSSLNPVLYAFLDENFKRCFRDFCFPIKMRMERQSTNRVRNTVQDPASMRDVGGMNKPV

[2] = biological target: cloned rat κappa opioid receptors (Rattus norvegicus, UniProt P34975); experiment: Adenylyl cyclase assay; assay type: cell-based; conditions: relative to Dyn (1–13)NH2; 50 μM forskolin
Sequence of cloned rat κappa opioid receptors (P34975 whole entry): as above
Procedure, shortened: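 CHO cells stably expressing the receptor were washed twice in F12 medium and labelled for 4 h with 12 μCi [3H]adenine. They were then incubated 40 min at 37 °C with forskolin, peptidase inhibitors (10 μM bestatin, 30 μM captopril, 50 μM l-leucyl-l-leucine) and test compound at 0.1–10,000 nM in 10-fold steps. The reaction was stopped with SDS/cAMP, then perchloric acid. [3H]cAMP was counted by scintillation, with [14C]cAMP used for recovery and crossover correction.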

[3] = system: KOR; conditions: cited from earlier work; for Duration of action in vivo: after a single dose
[4] = biological target: T1, cloned rat kappa opioid receptors; assay type: biochemical

For “[N-BenzylTyr^1,cyclo(D-Asp^5,Dap^8]Dyn (1–11) amide [Zyklophin]”, the “Effect of the compound alone on FMP fluorescence” value (“Effect of the compound alone” below) [1] was “Neither zyklophin nor nor-BNI alone influenced FMP fluorescence; also recorded: did not elicit a significant reduction in FMP fluorescence”, the “Efficacy, FMP blue” value [1] was 0 and the Kb ([1]; read-out: KB from Schild regression, antagonism of U50,488) was 0.564 µM. For the same molecule, the “Efficacy, adenylyl cyclase” value [2] was 0.23, the Duration of antagonism ([3]; after systemic administration) was “less than 12 h” and the “Efficacy, [35S]GTPγS” value [4] was 0.

In the case of “[N-Benzyl-Tyr^1,Dap(Ac)^8]Dyn A(1–11) amide [JVA 3416]”, the “Efficacy, FMP blue” value [1] was 0.48 and 0.48 ± 0.10, the “Efficacy, adenylyl cyclase” value [2] was 1.0 and the “Efficacy, [35S]GTPγS” value [4] was 0.26 ± 0.06.

In the case of [N-Allyl-Tyr^1]zyklophin [JVA 3419], the “Efficacy, FMP blue” value [1] was 0.15 ± 0.04, the “Efficacy, adenylyl cyclase” value [2] was 0.33 and the “Efficacy, [35S]GTPγS” value [4] was 0.07 ± 0.17.

With [N-Methyl-Tyr^1]zyklophin [JVA 3418] the “Efficacy, FMP blue” value [1] was 0.14 ± 0.03, the “Efficacy, adenylyl cyclase” value [2] was 0.58 and the “Efficacy, [35S]GTPγS” value [4] was 0.10 ± 0.10.

In the case of zyklophin-(1–8) [JVA 3413], the “Efficacy, FMP blue” value [1] was 0.22 ± 0.04, the “Efficacy, adenylyl cyclase” value [2] was 0.35 and the “Efficacy, [35S]GTPγS” value [4] was 0.07 ± 0.14.

In the case of `CC1C2Cc3ccc(O)cc3C1(C)CCN2CC1CC1` (single isomer, unassigned; (+)) [(+)-Cyclazocine, (+)-cyclazocine], the “Effect of the compound alone” value [1] was “did not affect FMP fluorescence”.

For `Oc1ccc2c3c1O[C@H]1c4[nH]c5c(c4C[C@@]4(O)[C@@H](C2)N(CC2CC2)CC[C@]314)C[C@@]1(O)[C@H]2Cc3ccc(O)c4c3[C@@]1(CCN2CC1CC1)[C@H]5O4` [nor-BNI, nor-binaltorphimine], the “Effect of the compound alone” value [1] is listed as “Neither zyklophin nor nor-BNI alone influenced FMP fluorescence” and the “Duration of action in vivo” value [3] is listed as “lasting weeks after a single dose”.

For `CC(C)[C@@H](CN1CC[C@@](C)(c2cccc(O)c2)[C@@H](C)C1)NC(=O)[C@H]1Cc2ccc(O)cc2CN1` [JDTic], the “Duration of action in vivo” value [3] is listed as “lasting weeks after a single dose”.

With `CC(C)=CCN1CCC2(C)c3cc(O)ccc3CC1C2C` (stereo not drawn) [Pentazocine, pentazocine] the “Efficacy (relative)” value [1] was 0.44 ± 0.04 and the pIC50 [1] was 7.58.
